Screens deposited in PubChem BioAssay by several laboratories.
CYP2C19 inh – blockers of cytochrome P450 2C19 activity – biochemical, luminescence, ADME assay, primary screen. P33261. CYP2C19 Supersomes, luciferin-H EGE luminescence, 30 min. inhibition, % at 5 µM. 96,000 tested, 21% active. AID 778, 2007;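 active = CYP2C19 inhibition above a set limit at 5 µM in the primary screen, cut at about 50% in these data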
Target sequence (P33261 whole entry, looked up): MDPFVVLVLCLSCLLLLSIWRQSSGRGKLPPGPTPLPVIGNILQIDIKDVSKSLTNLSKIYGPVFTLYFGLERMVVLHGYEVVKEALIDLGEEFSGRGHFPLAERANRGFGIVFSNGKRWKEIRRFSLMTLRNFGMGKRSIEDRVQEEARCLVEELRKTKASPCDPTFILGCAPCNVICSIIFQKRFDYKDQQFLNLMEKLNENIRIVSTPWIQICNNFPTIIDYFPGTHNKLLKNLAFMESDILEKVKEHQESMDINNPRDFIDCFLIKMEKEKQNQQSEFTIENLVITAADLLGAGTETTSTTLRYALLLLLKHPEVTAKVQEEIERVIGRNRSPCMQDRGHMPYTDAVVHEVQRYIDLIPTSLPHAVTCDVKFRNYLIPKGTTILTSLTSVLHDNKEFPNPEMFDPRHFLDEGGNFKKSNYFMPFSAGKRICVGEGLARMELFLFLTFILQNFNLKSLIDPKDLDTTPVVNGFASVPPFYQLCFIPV
CYP2C19 act – human CYP2C19 activators, primary screen, biochemical, luminescence. 96,000 tested, under 10 active. activation factor at 5 µM. recombinant CYP2C19, luciferin-H EGE luminescence; hits give high values; 0 = fully inhibited enzyme, 1 = untreated enzyme;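 active = activation factor of at least 2 at 5 µM in the primary screen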
HIV Rev-RRE inh – HIV-1 Rev-RRE binding inhibitors, primary screen, biochemical, FRET, protein-RNA interaction | P05866 | Rev peptide-RRE RNA binding | inhibition, % at 8 µM | 97,000 tested, 0.79% active | AID 704, 2007;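 active = inhibition above the screen-wide mean plus 3 SD, cut at about 35% in these data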
Target sequence (P05866 whole entry, looked up): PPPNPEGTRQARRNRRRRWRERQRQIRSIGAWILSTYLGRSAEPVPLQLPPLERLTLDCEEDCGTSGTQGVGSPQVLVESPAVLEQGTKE
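Probe or stimulus: fluorescein-Rev peptide as binding partner; assay system: Cy5-tagged RRE RNA duplex with fluorescein-tagged Rev peptide; timing: 5 min compound–RNA preincubation, then 15 min with peptide, 25 °C; medium: HEPES pH 7.5 buffer with KCl, MgCl2, NaCl and EDTA; signal: fluorescein-to-Cy5 FRET, 480 nm excitation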
CYP2C9 act – human CYP2C9 activators, primary screen, biochemical, luminescence; 96,000 tested, 1.4% active; activation factor at 5 µM; recombinant CYP2C9, luciferin-H conversion; hits give high values; factor 1 = untreated enzyme, 0 = blocked; AID 1024, 2008;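 active = activation factor of 2 or more for CYP2C9 at a 5 µM dose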
Cav3 T inh – Cav3.2 calcium influx blockers – cell-based, Fluo-4 calcium fluorescence, FDSS, MLSMR library, primary screen. Voltage-dependent T-type calcium channel subunit alpha-1H (Homo sapiens), O95180. Cav3.2-expressing cells; hits give low values. B-score at 10 µM. 100,000 tested, 4% active. AID 449739, 2010;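 active = single-dose well whose peak fluorescence ratio is a statistical outlier from its plate by either plate-standardised score or position-corrected B-score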
CYP2C9 inhib – blockers of cytochrome P450 2C9 activity – biochemical, luminescence, ADME assay, primary screen; inhibition, % at 5 µM; CYP2C9 Supersomes, luciferin-H conversion; 96,000 tested, 20% active;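 active = blocking of liver enzyme CYP2C9 beyond about 50% at 5 µM, limit read from the data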
Hits are given with their value; . = inactive; / = no result given. Rows were chosen to be rich in hits. Some 27% of all compounds tested hit in one or more screens of this group.

SMILES	CYP2C19 inh	CYP2C19 act	HIV Rev-RRE inh	CYP2C9 act	Cav3 T inh	CYP2C9 inhib
Cc1onc(-c2c(Cl)cccc2Cl)c1C(N)=O	.	.	/	.	.	.
COC(=O)c1cc(Cl)c(NS(=O)(=O)c2ccccc2)cc1OC	92	.	/	.	.	92
COc1ccc(S(=O)(=O)N2CCN(C(=O)c3ccco3)CC2)cc1OC	.	.	.	.	.	.
CCOC(=O)C1=C(C)N=C2SC(C)C(=O)N2C1c1ccc(C(=O)OC)cc1 (configuration not stated)	73	.	.	.	-7.5	58
O=C(CSc1nc2sc3c(c2c(=O)n1Cc1ccco1)CCC3)N1CCc2ccccc21	/	/	.	/	/	/
O=C(CCCSc1nc(-c2ccco2)cc(C(F)(F)F)n1)NCc1cccs1	.	.	.	.	/	79.5
CN1C=CC=C/C1=C1\SC(=S)N(c2ccccc2)C1=O	.	.	.	.	/	.
Cc1cc(=O)[nH]c(SCC(=O)Nc2ccc(C(=O)O)cc2)n1	.	.	.	.	/	.
Cc1ccc(C(=O)c2nocc2C(=O)c2cccs2)cc1	61.6	.	.	.	.	69.3
COc1ccc(NC(=O)c2ccc(CNc3c(NC4CCCCC4)c(=O)c3=O)cc2)cc1OC	.	.	.	.	.	.
COc1ccc(N2CCN(C(=O)CSc3nnc4n3C(C)(C)Cc3ccccc3-4)CC2)cc1	58	.	.	.	/	.
CC(C)NC(=O)Cn1c(SCC(=O)N2CCCCCC2)nc2ccccc21	.	.	.	.	.	.
CNS(=O)(=O)c1cccc(C(=O)OCC(=O)c2cc(C)n(-c3ccc4c(c3)OCO4)c2C)c1	62	.	.	.	.	68
Cc1cccc2cc3c(nc12)SC(=NCC1CCCO1)N(Cc1ccco1)C3 (configuration not stated)	.	.	.	.	.	56.9
Cc1ccc(NC(=O)CSC2=C(C#N)C(c3ccc4c(c3)OCO4)C3=C(CCCC3=O)N2)c(C)c1 (configuration not stated)	87.6	.	.	.	.	93.4
Nc1nnc(COc2ccc(Br)cc2Br)s1	71	.	.	.	.	.
O=C(NCc1ccc(Cl)cc1)C1CCCN(S(=O)(=O)c2cnc[nH]2)C1 (configuration not stated)	99	.	.	.	.	96
CCSc1nnc(NC(=O)c2ccco2)s1	.	.	.	.	.	.
C=COCCNC(=O)Nc1ccc(Cl)cc1Cl	.	.	.	.	.	.
O=S(=O)(N1CCCCC1)N1CCN(c2ccc(F)cc2)CC1	58	.	.	.	.	.
Nc1nsc2ccccc12	.	.	.	.	.	.
CC1Cc2ccccc2N1C(=O)CSc1nnnn1Cc1ccccc1 (configuration not stated)	90	.	/	.	.	84
Cc1ccc(CCC2C3=C(CCCC3=O)OC3=C2C(=O)CCC3)cc1	95	.	.	.	.	75
CS(=O)(=O)Nc1ccccc1C(=O)Nc1cccc(Cl)c1	.	.	.	.	.	68
Clc1ccc(OCCCc2nc(-c3cccnc3)no2)c(Cl)c1	.	.	.	.	.	.
SMILES	CYP2C19 inh	CYP2C19 act	HIV Rev-RRE inh	CYP2C9 act	Cav3 T inh	CYP2C9 inhib
COc1cccc(C(=O)NCC2CCN(c3ccc(S(=O)(=O)N4CCOCC4)cc3)CC2)c1	55.8	.	.	.	.	55.1
c1ccc2c(-c3nc(C4CCCCC4)no3)cc(-c3ccncc3)nc2c1	57	.	.	.	.	80
CCNC(=O)CCCOc1ccc(Cl)cc1Cl	83	.	.	.	.	.
C=CCN=C(NC#N)SCC(=O)c1cccc(OC)c1	95	.	.	.	.	.
Cc1cccc(-c2cc3nc4c(c(NCc5ccco5)n3n2)CCCC4)c1	.	.	.	.	.	.
C=CCOC(=O)Nc1ccc(Cl)cc1NC(=O)OCC=C	93	.	.	.	.	65
CCC(=O)Nc1ccccc1C(=O)OCC(=O)Nc1ccc(S(N)(=O)=O)cc1	.	.	.	.	.	.
CC(C)OC(=O)c1c(N)n(CCCN2CCOCC2)c2nc3ccccc3nc12	.	.	.	.	.	.
COc1ccc(OC)c(NC(=O)CSc2ncccn2)c1	.	.	.	.	.	.
CCOC(=O)Cc1csc(NC(=O)CSc2nc(N)c3c(C)c(C)sc3n2)n1	.	.	.	.	.	58.7
COc1ccc(-c2ccc(/C=C3\C(=O)N(c4ccccc4)N=C3c3ccccc3)o2)c([N+](=O)[O-])c1	56	.	.	.	.	71
CCOC(=O)C1=C(C)N=C2SC(C)C(=O)N2C1c1ccc(OCC)c(OCC)c1 (configuration not stated)	54	.	.	.	.	61
COc1ccccc1/C=C/C=N/n1c(COc2ccccc2)n[nH]c1=S	.	.	.	.	.	.
CCN(CC)CCCN1C=C2C(=O)C(C)(OC(=O)CCc3ccccc3)C(=O)C=C2C=C1c1ccc(C#N)cc1 (configuration not stated)	/	/	/	/	.	/
Cc1cccc(-c2nc(CS(=O)CC(=O)N3CCc4ccccc4C3)c(C)o2)c1 (configuration not stated)	.	.	.	.	.	.
COc1cc(C(=O)NC(=S)Nc2ccc3oc(=O)ccc3c2)cc(OC)c1OC	.	.	.	.	.	.
Cc1ccc(NC(=O)c2c(Cl)n(C)c3ccccc23)cc1	.	.	.	2.1	/	.
CC(OCC(O)CN(C)CCOc1ccccc1)c1ccc(Cl)cc1 (configuration not stated)	75	.	.	.	.	.
Cn1ccnc1SCC(=O)c1cc2ccccc2o1	59.4	.	.	.	.	.
CCOC(=O)N1CCC(NC(=O)CCN2C(=O)COc3ccccc32)CC1	.	.	.	.	.	.
CCOC(=O)CC(=O)Nc1ccc(C(=O)OCC)cc1	.	.	.	.	.	.
Cc1ccc2nsnc2c1S(=O)(=O)N1CCN(CCc2ccccc2)CC1	92	.	.	.	.	.
NC1=NC[C@H](Cc2ccccc2)N1CCc1cccc(F)c1	/	/	/	/	.	/
CCc1ccc(N(CC(=O)Nc2nc3ccc(C)cc3s2)S(=O)(=O)c2c(C)noc2C)cc1	58.1	.	.	.	.	93.0
O=C(O)CCc1ccc(-c2cccs2)n1-c1ccc(C(=O)O)cc1	.	.	.	2	.	.
CCC(C)(C)NC(=O)C(c1cccnc1)N(CCOC)C(=O)Cn1nnc2ccccc21 (configuration not stated)	.	.	.	.	.	.
O=C(COc1ccc(S(=O)(=O)N2CCOCC2)cc1)Nc1ccc2c(c1)OCCO2	.	.	.	.	.	.
COCCOC(=O)c1c(C)oc2ccc(O)c(CN3CCC(C)CC3)c12	51	.	/	.	.	.
